According to ChEMBL document CHEMBL1151234, “Chemistry of renieramycins. Part 5. Structure elucidation of renieramycin-type derivatives O, Q, R, and S from thai marine sponge Xestospongia species pretreated with potassium cyanide” (J Nat Prod, 2004):

Tests used:
HCT-116 = assay: Cytotoxicity against human HCT116 cells after 4 days; format: functional, cell-based; settings: HCT-116, 96 h
How it was run: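 Single-cell suspension of HCT116 cells seeded at 2 × 10^3 cells/well onto serially diluted test compounds, cultured 4 days. Growth read with a cell counting kit. IC50 taken as the concentration giving 50% growth inhibition versus untreated control.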

QG-56 = assay: Cytotoxicity against human QG56 cells after 4 days; format: functional, cell-based; settings: QG-56, 96 h

SMILES | IC50 (HCT-116) | IC50 (QG-56)
C/C=C(/C)C(=O)OC[C@H]1C2=C(C[C@H]3[C@H]4c5c(OC(C)=O)c(OC)c(C)c(OC(C)=O)c5[C@H](OC(C)=O)[C@@H]([C@H](C#N)N13)N4C)C(=O)C(C)=C(OC)C2=O | 630 nM | 1600 nM
C/C=C(/C)C(=O)OC[C@H]1c2c(c(OC(C)=O)c(C)c(OC)c2OC(C)=O)C[C@H]2[C@H]3c4c(c(OC(C)=O)c(C)c(OC)c4OC(C)=O)C[C@@H]([C@H](C#N)N12)N3C | 3 nM | 7.9 nM
C/C=C(/C)C(=O)OC[C@H]1c2c(c(OC(C)=O)c(C)c(OC)c2OC(C)=O)C[C@H]2[C@H]3C4=C(C[C@@H]([C@H](C#N)N12)N3C)C(=O)C(C)=C(OC)C4=O | 1.9 nM | 3.9 nM
C/C=C(/C)C(=O)OC[C@H]1C2=C(C[C@H]3[C@H]4C5=C(C(=O)C(C)=C(OC)C5=O)[C@H](OC(C)=O)[C@@H]([C@H](C#N)N13)N4C)C(=O)C(C)=C(OC)C2=O | 120 nM | 300 nM
C/C=C(/C)C(=O)OC[C@H]1C2=C(C[C@H]3[C@H]4c5c(O)c(OC)c(C)c(O)c5C(=O)[C@@H]([C@H](C#N)N13)N4C)C(=O)C(C)=C(OC)C2=O [RENIERAMYCIN Q] | 59 nM | 71 nM
C/C=C(/C)C(=O)OC[C@H]1C2=C(C[C@H]3[C@H]4C5=C(C[C@@H]([C@H](C#N)N13)N4C)C(=O)C(C)=C(OC)C5=O)C(=O)C(C)=C(O)C2=O [RENIERAMYCIN S] | 15 nM | 26 nM
C/C=C(/C)C(=O)OC[C@H]1C2=C(C[C@H]3[C@H]4C5=C(C(=O)C(C)=C(OC)C5=O)[C@H](OC)[C@@H]([C@H](C#N)N13)N4C)C(=O)C(C)=C(OC)C2=O [RENIERAMYCIN R] | 23 nM | 29 nM
